Experimental data as given in publication PMC3969268 (Journal of medicinal chemistry, 2012).

Assays:
[1] = target: EcFtsZ-bound BoGTPγS (GTP binding pocket) (Escherichia coli, UniProt P0A9A6); assay: BoGTPγS fluorescence anisotropy competition assay, EcFtsZ; parameters: species or system E. coli; settings: 1 μM BoGTPγS, 5 μM FtsZ, competitor 0 to 40 μM
Procedure, shortened: (§1)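 Competition anisotropy assay: 1 μM BODIPY-GTPγS with 0 or 5 μM FtsZ, plus test compound or unlabeled GTP (0–40 μM), in 50 mM Tris·HCl pH 7.4, 50 mM KCl, 2 mM magnesium acetate. After 5 min at 25 °C, probe anisotropy was read (ex 488/em 510 nm, 4 nm bandwidths), compared with FtsZ-free probe. Triplicates averaged.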

[2] = target: SaFtsZ-bound BoGTPγS (GTP binding pocket) (Staphylococcus aureus, UniProt P0A031); assay: BoGTPγS fluorescence anisotropy competition assay, SaFtsZ; settings: 1 μM BoGTPγS, 5 μM FtsZ, competitor 0 to 40 μM
Procedure, shortened: as §1

[3] = target: EfFtsZ-bound BoGTPγS (GTP binding pocket) (Enterococcus faecalis, UniProt O08439); assay: BoGTPγS fluorescence anisotropy competition assay, EfFtsZ; parameters: species or system E. faecalis; settings: 1 μM BoGTPγS, 5 μM FtsZ, competitor 0 to 40 μM
EcFtsZ [4] = target: T1, EcFtsZ (Escherichia coli, UniProt P0A9A6); settings: previously reported; cited from earlier work
EcFtsZ [5] = target: T1, EcFtsZ; assay: FtsZ polymerization light-scattering; format: biochemical, E. coli
SaFtsZ [6] = target: T2, SaFtsZ (Staphylococcus aureus, UniProt P0A031); assay: FtsZ polymerization light-scattering; format: biochemical, S. aureus; settings: for extent of stimulation of FtsZ polymerization (A340): 40 μg/mL compound or comparator drug
T2 sequence (P0A031 1-390): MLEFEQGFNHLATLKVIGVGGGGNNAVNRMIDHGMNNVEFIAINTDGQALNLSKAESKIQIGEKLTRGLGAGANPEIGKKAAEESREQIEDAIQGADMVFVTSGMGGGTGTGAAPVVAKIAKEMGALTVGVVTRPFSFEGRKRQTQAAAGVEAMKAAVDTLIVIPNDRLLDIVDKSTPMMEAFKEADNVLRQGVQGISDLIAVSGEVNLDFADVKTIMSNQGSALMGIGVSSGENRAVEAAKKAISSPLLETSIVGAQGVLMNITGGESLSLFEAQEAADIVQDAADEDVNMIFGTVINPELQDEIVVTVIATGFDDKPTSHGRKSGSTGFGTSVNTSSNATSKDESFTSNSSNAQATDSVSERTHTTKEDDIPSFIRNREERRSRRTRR

S. aureus [7] = assay: Emergence of resistance, large inoculum approach; format: cell-based; settings: ~3 × 10^9 CFU/mL S. aureus on TSA plates with agent at 4- to 32-fold MIC; 24 h
SaFtsZ [8] = target: T2, SaFtsZ; assay: Transmission electron microscopy of compound-induced FtsZ polymers, SaFtsZ; format: biochemical; settings: 20 μg/mL
[9] = target: E. faecalis FtsZ (EfFtsZ) (Enterococcus faecalis, UniProt O08439); assay: Fluorescence anisotropy determination of compound-FtsZ binding affinity, EfFtsZ; settings: for binding to FtsZ (qualitative; Kd not quantifiable): EfFtsZ
EcFtsZ [10] = target: T1, EcFtsZ; assay: Transmission electron microscopy of compound-induced FtsZ polymers, EcFtsZ; format: biochemical, E. coli; settings: 20 μg/mL
I228R mutant SaFtsZ [11] = target: T3, I228R mutant SaFtsZ (Staphylococcus aureus, UniProt P0A031, I228R); assay: Fluorescence anisotropy binding affinity, I228R mutant SaFtsZ; parameters: species or system S. aureus; settings: ratio of Kd values
I228R mutant SaFtsZ [12] = target: T3, I228R mutant SaFtsZ; assay: FtsZ polymerization light-scattering; format: biochemical, S. aureus
G196A mutant SaFtsZ = G196A mutant SaFtsZ (Staphylococcus aureus, UniProt P0A031, G196A); assay: FtsZ polymerization light-scattering; format: biochemical, S. aureus; settings: G196A mutant (not shown)
S. aureus 8325-4 (MSSA) [13] = assay: Time-kill assay; format: cell-based; settings: for reduction of bacterial number (CFUs): 8 × MIC (8 μg/mL)
Procedure, shortened: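 Exponential-phase S. aureus 8325-4 was diluted in cation-adjusted Mueller-Hinton broth to 10^5–10^6 CFU/mL, with DMSO as vehicle control. Cultures were shaken at 37 °C and sampled at 0, 2, 4 and 6 h. Samples were plated on tryptic soy agar, centrifuged and resuspended when undiluted to avoid carry-over. Colonies were counted after 24 h at 37 °C.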

E185A mutant SaFtsZ [14] = target: T4, E185A mutant SaFtsZ (Staphylococcus aureus, UniProt P0A031, E185A); assay: FtsZ polymerization light-scattering; format: biochemical, S. aureus
E185A mutant SaFtsZ [15] = target: T4, E185A mutant SaFtsZ; assay: Fluorescence anisotropy binding affinity, E185A mutant SaFtsZ; parameters: species or system S. aureus; settings: ratio of Kd values
EfFtsZ = EfFtsZ (Enterococcus faecalis, UniProt O08439); assay: FtsZ polymerization light-scattering; format: biochemical, E. faecalis
[16] = target: MAP-rich porcine β-tubulin (70% β-tubulin, 30% MAPs) (Sus scrofa, UniProt P02554); assay: Tubulin polymerization light-scattering; format: biochemical; settings: 2 mg/mL porcine β-tubulin, 1 mM GTP, 37 °C
S. aureus 8325-4 (MSSA) [17] = format: cell-based; settings: after 12 incubation cycles
E. coli FtsZ (EcFtsZ) = E. coli FtsZ (EcFtsZ) (Escherichia coli, UniProt P0A9A6); assay: Fluorescence anisotropy determination of compound-FtsZ binding affinity, EcFtsZ
[18] = target: S. aureus FtsZ (SaFtsZ), wild-type (Staphylococcus aureus, UniProt P0A031); format: binding
S. aureus [19] = settings: known from literature; cited from earlier work
[20] = system: S. aureus ATCC 49951 (MSSA); assay: MIC broth microdilution, S. aureus ATCC 49951; format: cell-based; settings: Staphylococcus aureus, ATCC49951|MSSA, 24 h
S. aureus 8325-4 (MSSA) [21] = assay: MIC broth microdilution, S. aureus 8325-4; format: cell-based; settings: 24 h
S. aureus 8325-4 = assay: Minimum bactericidal concentration; format: cell-based
[22] = system: E. faecalis ATCC 51575 (VRE); assay: MIC broth microdilution, E. faecalis ATCC 51575; format: cell-based; settings: CAMH broth, 24 h, 37 °C
[23] = system: E. faecalis ATCC 19433 (VSE); assay: MIC broth microdilution, E. faecalis ATCC 19433; format: cell-based; settings: CAMH broth, 24 h, 37 °C
S. aureus Mu3 (MRSA) = assay: MIC broth microdilution, S. aureus Mu3; format: cell-based; settings: S. aureus Mu3 (MRSA, hetero-GISA); CAMH broth + 2% NaCl, 24 h, 37 °C
[24] = system: S. aureus ATCC 33591 (MRSA); assay: MIC broth microdilution, S. aureus ATCC 33591; format: cell-based; settings: CAMH broth + 2% NaCl, 24 h, 37 °C
[25] = 40 μg/mL compound or comparator drug
[26] = compound 0 to 40 μg/mL, 10 μM protein, 1 mM GTP, 25 °C

Sequence of MAP-rich porcine β-tubulin (70% β-tubulin, 30% MAPs) (P02554 whole entry): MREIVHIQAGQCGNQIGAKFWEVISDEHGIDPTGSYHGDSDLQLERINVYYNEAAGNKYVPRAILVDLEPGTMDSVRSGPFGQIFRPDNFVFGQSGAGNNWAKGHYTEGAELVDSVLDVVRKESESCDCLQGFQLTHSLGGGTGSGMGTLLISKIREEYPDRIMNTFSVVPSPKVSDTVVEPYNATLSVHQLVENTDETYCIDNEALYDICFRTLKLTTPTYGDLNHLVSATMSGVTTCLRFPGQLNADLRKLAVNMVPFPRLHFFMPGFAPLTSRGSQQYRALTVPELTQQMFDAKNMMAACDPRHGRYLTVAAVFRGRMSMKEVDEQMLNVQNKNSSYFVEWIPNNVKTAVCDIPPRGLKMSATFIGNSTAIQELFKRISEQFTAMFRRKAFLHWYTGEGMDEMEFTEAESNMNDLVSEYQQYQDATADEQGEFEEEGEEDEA
Sequence of MAP-rich porcine β-tubulin (70% β-tubulin, 30% MAPs) (P02550 whole entry partner): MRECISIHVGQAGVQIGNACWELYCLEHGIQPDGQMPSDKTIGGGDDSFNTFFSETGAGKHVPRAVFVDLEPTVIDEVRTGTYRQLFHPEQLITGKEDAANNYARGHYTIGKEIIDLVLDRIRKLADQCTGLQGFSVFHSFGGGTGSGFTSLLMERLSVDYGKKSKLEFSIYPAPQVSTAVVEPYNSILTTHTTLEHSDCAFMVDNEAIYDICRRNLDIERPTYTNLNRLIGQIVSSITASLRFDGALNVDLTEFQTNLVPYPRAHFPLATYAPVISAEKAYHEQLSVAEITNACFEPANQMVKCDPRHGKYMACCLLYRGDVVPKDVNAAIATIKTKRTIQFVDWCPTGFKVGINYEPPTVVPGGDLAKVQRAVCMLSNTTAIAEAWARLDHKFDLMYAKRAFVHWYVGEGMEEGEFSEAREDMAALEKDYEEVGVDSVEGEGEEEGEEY
T1 sequence (P0A9A6 whole entry): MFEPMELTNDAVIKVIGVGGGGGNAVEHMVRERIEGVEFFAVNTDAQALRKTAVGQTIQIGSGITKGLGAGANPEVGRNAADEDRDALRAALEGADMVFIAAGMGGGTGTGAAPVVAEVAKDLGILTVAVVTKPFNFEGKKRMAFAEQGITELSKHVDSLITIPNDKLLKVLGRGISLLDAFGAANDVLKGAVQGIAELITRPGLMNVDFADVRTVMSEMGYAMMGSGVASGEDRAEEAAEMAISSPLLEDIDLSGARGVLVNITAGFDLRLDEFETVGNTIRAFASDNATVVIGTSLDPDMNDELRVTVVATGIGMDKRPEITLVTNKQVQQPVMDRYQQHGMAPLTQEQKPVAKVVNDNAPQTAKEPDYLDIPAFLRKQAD
Sequence of EcFtsZ-bound BoGTPγS (GTP binding pocket) (P0A9A6 whole entry): as above
Sequence of E. coli FtsZ (EcFtsZ) (P0A9A6 whole entry): as above

## Nc1nc2c(ncn2[C@@H]2O[C@H](COP(=O)(O)OP(=O)(O)OP(=O)(O)O)[C@@H](O)[C@H]2O)c(=O)[nH]1 [GTP, reference compound]
[1]
  effect on anisotropy of FtsZ-bound BoGTPγS: marked, concentration-dependent decrease
[2]
  effect on anisotropy of FtsZ-bound BoGTPγS: marked, concentration-dependent decrease
[3]
  effect on anisotropy of FtsZ-bound BoGTPγS: marked, concentration-dependent decrease

## NC(=O)c1c(F)ccc(OCc2nc3cc(Cl)cnc3s2)c1F [PC190723]
EcFtsZ [4]
  impact on EcFtsZ polymerization: does not affect the polymerization

## CC1(C)S[C@@H]2[C@H](NC(=O)[C@H](N)c3ccccc3)C(=O)N2[C@H]1C(=O)[O-].[Na+] [ampicillin, reference compound]
EcFtsZ [5]; [25]
  extent of stimulation of FtsZ polymerization (A340): negligible impact

## CCC[C@@H]1C[C@@H](C(=O)N[C@@H]([C@H]2O[C@H](SC)[C@H](O)[C@@H](O)[C@H]2O)[C@H](C)Cl)N(C)C1.Cl [clindamycin, reference compound]
SaFtsZ [6]; SaFtsZ
  extent of stimulation of FtsZ polymerization (A340): negligible impact

## CC(C)(C)c1ccc(-c2cccc(CNC(=N)N)c2)cc1 [compound 13, 1-((4′-(tert-Butyl)-[1,1′-biphenyl]-3-yl)methyl)guanidine]
SaFtsZ [6]; SaFtsZ, compound 0 to 40 μg/mL, 10 μM protein, 1 mM GTP, 25 °C
  impact on FtsZ polymerization dynamics (A340): increases both the kinetics and extent
SaFtsZ [6]; wild-type SaFtsZ, 10 μg/mL
  impact on SaFtsZ polymerization (A340): stimulatory impact
S. aureus [7]
  agent-containing plates on which colonies were observed: none
SaFtsZ [8]
  FtsZ polymer assembly and bundling by EM: promotes both the assembly and bundling of SaFtsZ polymers
[9]; ratio of Kd values
  affinity for EfFtsZ lower than affinity for SaFtsZ and EcFtsZ: approximately 6 fold
E. coli N43 (acrA1)
  AcrAB efflux pump substrate (inferred from MIC N43 vs W4573): substrate for the AcrAB efflux transporter
EcFtsZ [10]
  FtsZ polymer assembly and bundling by EM: promoting only the assembly, and not the bundling, of EcFtsZ polymers
I228R mutant SaFtsZ [11]
  affinity for I228R mutant lower than for wild-type SaFtsZ: approximately 10 fold
[1]
  effect on anisotropy of FtsZ-bound BoGTPγS: does not significantly alter the anisotropy
I228R mutant SaFtsZ [12]; 10 μg/mL
  impact on SaFtsZ polymerization (A340): essentially no effect
I228R mutant SaFtsZ [12]; 20 μg/mL
  magnitude of stimulation of SaFtsZ polymerization (A340): markedly lower than that observed for wild-type SaFtsZ
G196A mutant SaFtsZ
  effect of G196A mutation on stimulation of SaFtsZ polymerization by compound: negligible effect
S. aureus 8325-4 (MSSA) [13]; within 2 h
  reduction of bacterial number (CFUs): three logs
S. aureus 8325-4 (MSSA) [13]; within 6 h
  reduction of bacterial number (CFUs): four logs
S. aureus 8325-4 (MSSA) [13]; both agents at 8 × MIC
  rate of kill relative to vancomycin: approximately 100 times
EcFtsZ [5]; [26]
  impact on FtsZ polymerization dynamics (A340): increases both the kinetics and extent
E185A mutant SaFtsZ [14]; 10 μg/mL
  impact on SaFtsZ polymerization (A340): essentially no effect
E185A mutant SaFtsZ [14]; 20 μg/mL
  magnitude of stimulation of SaFtsZ polymerization (A340): markedly lower than that observed for wild-type SaFtsZ
[2]
  effect on anisotropy of FtsZ-bound BoGTPγS: does not significantly alter the anisotropy
[3]
  effect on anisotropy of FtsZ-bound BoGTPγS: does not significantly alter the anisotropy
E185A mutant SaFtsZ [15]
  affinity for E185A mutant lower than for wild-type SaFtsZ: approximately 10 fold
EfFtsZ; [26]
  impact on FtsZ polymerization dynamics (A340): increases both the kinetics and extent
[16]; 40 μg/mL
  impact on tubulin polymerization (A340): negligible impact
S. aureus 8325-4 (MSSA) [17]
  change of MIC over repeated incubation cycles: did not change to any significant degree

## CC(C)(C)c1ccc(-c2ccnc(CNC(=N)N)c2)cc1 [compound 14, 1-((4-(4-(tert-Butyl)phenyl)pyridin-2-yl)methyl)guanidine]
[9]
  binding to FtsZ (qualitative; Kd not quantifiable): weak nature of the binding interactions
E. coli N43 (acrA1)
  AcrAB efflux pump substrate (inferred from MIC N43 vs W4573): substrates of the AcrAB efflux pump
E. coli FtsZ (EcFtsZ)
  binding to FtsZ (qualitative; Kd not quantifiable): weak nature of the binding interactions
[18]
  binding to FtsZ (qualitative; Kd not quantifiable): weak nature of the binding interactions

## CC(C)(C)c1ccc(-c2cc(CNC(=N)N)ncn2)cc1 [compound 15, 1-((6-(4-(tert-Butyl)phenyl)pyrimidin-4-yl)methyl)guanidine]
[9]
  binding to FtsZ (qualitative; Kd not quantifiable): weak nature of the binding interactions
E. coli N43 (acrA1)
  AcrAB efflux pump substrate (inferred from MIC N43 vs W4573): substrates of the AcrAB efflux pump
E. coli FtsZ (EcFtsZ)
  binding to FtsZ (qualitative; Kd not quantifiable): weak nature of the binding interactions
[18]
  binding to FtsZ (qualitative; Kd not quantifiable): weak nature of the binding interactions

## COC(=O)Nc1nc2cc(C(=O)c3cccs3)ccc2[nH]1 [nocodazole]
[16]; 10 μg/mL
  impact on tubulin polymerization (A340): expected inhibitory impact

## CC(=O)O[C@H]1C(=O)[C@@]2(C)[C@H]([C@H](OC(=O)c3ccccc3)[C@]3(O)C[C@H](OC(=O)[C@H](O)[C@@H](NC(=O)c4ccccc4)c4ccccc4)C(C)=C1C3(C)C)[C@]1(OC(C)=O)CO[C@@H]1C[C@@H]2O [paclitaxel]
[16]; 25 μg/mL
  impact on tubulin polymerization (A340): expected stimulatory impact

## CO[C@H]1/C=C/O[C@@]2(C)Oc3c(C)c(O)c4c(O)c(c(/C=N/N5CCN(C)CC5)c(O)c4c3C2=O)NC(=O)/C(C)=C\C=C\[C@H](C)[C@H](O)[C@@H](C)[C@@H](O)[C@@H](C)[C@H](OC(C)=O)[C@@H]1C [rifampicin, reference compound]
S. aureus [7]
  agent-containing plates on which colonies were observed: 100%
S. aureus [19]
  rate of induced spontaneous mutants in S. aureus: 10^−6 to 10^−8

## CN[C@H](CC(C)C)C(=O)N[C@H]1C(=O)N[C@@H](CC(N)=O)C(=O)N[C@H]2C(=O)N[C@H]3C(=O)N[C@H](C(=O)N[C@H](C(=O)O)c4cc(O)cc(O)c4-c4cc3ccc4O)[C@H](O)c3ccc(c(Cl)c3)Oc3cc2cc(c3O[C@@H]2O[C@H](CO)[C@@H](O)[C@H](O)[C@H]2O[C@H]2C[C@](C)(N)[C@H](O)[C@H](C)O2)Oc2ccc(cc2Cl)[C@H]1O.Cl [vancomycin]
[20]
  MIC: 0.5 µg/mL
S. aureus 8325-4 (MSSA) [21]; Staphylococcus aureus, MSSA
  MIC: 0.5 µg/mL
S. aureus 8325-4
  MBC/MIC: 2
EfFtsZ; [25]
  extent of stimulation of FtsZ polymerization (A340): negligible impact

## oxacillin
SaFtsZ [6]; SaFtsZ
  extent of stimulation of FtsZ polymerization (A340): negligible impact
[22]
  MIC: 64.0 µg/mL
S. aureus 8325-4 (MSSA) [21]; S. aureus 8325-4 (MSSA), CAMH broth, 37 °C, ≥90% growth inhibition
  MIC: 0.063 µg/mL
[23]
  MIC: 8.0 µg/mL
S. aureus Mu3 (MRSA)
  MIC: >64.0 µg/mL
[24]
  MIC: >64.0 µg/mL
